Rpn11 inh – Rpn11 (PSMD14) deubiquitinase inhibitors, primary screen, biochemical, fluorescence polarization, uHTS | 26S proteasome non-ATPase regulatory subunit 14 (Homo sapiens), O00487 | human 26S proteasome, Ub4-pepOG fluorescence polarization; 20S core pre-blocked with epoxomicin | calls only at 20 µM | actives 0.59% (n = 360,000) | AID 588493, 2011;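 active means inhibition at 20 µM, scaled to each plate's controls, above about 33%, limit read from the data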
TPT1 inhibitor – Candida albicans TPT1 enzyme inhibitors, primary screen, biochemical, fluorescence polarization. recombinant caTPT1, FP RNA substrate dephosphorylation. inhibition, % at 5 µM. actives 0.81% (n = 300,000). tRNA 2'-phosphotransferase TPT1 (Candida albicans SC5314);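 active means inhibition above the mean of all tested compounds plus 3 SD, set per screening campaign, cut at about 24% in these data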;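 further: plate controls were DMSO alone for no effect and ferristatin control at 100 nM for full effect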
CRFR2-BP ag – agonists of CRF-BP/CRF-R2 complex, primary screen, cell-based, HEK293, calcium dye fluorescence, uHTS; calcium dye fluorescence (FLIPR); percent of saturating CRF peptide response; CRF-binding protein / CRF receptor 2 complex (human); actives 0.46% (n = 350,000); activation, % at 13.2 µM;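 active means activation of at least 50%, plus an integration ratio under a set limit after plate pattern correction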;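 further: plate controls were neutral control wells without compound for no effect and CRF at EC100 for full effect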
HNF4A DNA FP – change in binding of human HNF4A to DNA, primary screen, biochemical, fluorescence polarization, FITC-DNA; Hepatocyte nuclear factor 4-alpha (Homo sapiens), P41235; 1 h; activity change, % at 10 µM; actives 0.3% (n = 360,000); AID 1224865, 2016; in the data active means activity change above about 30%, passing the limit was not always enough
Target sequence (P41235 whole entry, looked up): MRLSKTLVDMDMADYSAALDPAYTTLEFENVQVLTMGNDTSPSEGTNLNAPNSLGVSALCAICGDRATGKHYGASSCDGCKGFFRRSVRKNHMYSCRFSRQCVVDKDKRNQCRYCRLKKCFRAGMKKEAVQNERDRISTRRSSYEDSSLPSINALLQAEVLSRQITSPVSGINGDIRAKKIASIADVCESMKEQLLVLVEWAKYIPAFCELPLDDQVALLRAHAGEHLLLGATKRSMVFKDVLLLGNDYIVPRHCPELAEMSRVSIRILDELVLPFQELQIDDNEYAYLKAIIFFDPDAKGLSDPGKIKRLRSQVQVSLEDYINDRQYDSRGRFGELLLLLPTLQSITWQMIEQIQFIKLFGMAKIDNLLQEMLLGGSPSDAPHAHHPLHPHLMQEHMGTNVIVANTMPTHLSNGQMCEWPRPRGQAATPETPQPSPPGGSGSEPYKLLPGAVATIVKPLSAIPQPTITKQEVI
CRFR2-BP antag – antagonists of CRF-BP/CRF-R2 complex, primary screen, cell-based, HEK293, calcium dye fluorescence, uHTS; AID 588475, 2011; inhibition, % at 11.8 µM; actives 0.59% (n = 350,000); CRF-induced calcium fluorescence;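 active means inhibition of the ligand-induced calcium signal above about 50% at the single tested concentration, limit read from the data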
CSN deneddyl inh – inhibitors of CSN-mediated cullin deneddylation, primary screen, biochemical, fluorescence polarization, uHTS; AID 651999, 2013; COP9 signalosome complex subunit 5 (Homo sapiens), Q92905; Purified CSN, SCF-Nedd8-OG deneddylation; inhibition, % at 12.5 µM; actives 0.38% (n = 360,000);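 active means pattern-corrected inhibition above about 35%, with an unprinted fluorescence ratio check between 0.5 and 1.5, limit read from the data, passing the limit was not always enough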;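 further: 0% = enzyme with substrate and 100% = substrate without enzyme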
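Assay system: purified human Csn5 enzyme expressed in HEK293T cells; measure: % inhibition; also added: SCFSkp2-Nedd8OG substrate at 10 nM final; technique: fluorescence polarization; times: reaction 90 min, room temperature; medium: Tris buffer pH 7.5, NaCl, DTT, Tween-20, trehalose, ovalbumin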
Numbers without * were called inactive; i = inactive; / = no result shown; + = active, no number. Hits are enriched below; roughly 2.3% of the tested compounds scored in any of these assays.

SMILES	Rpn11 inh	TPT1 inhibitor	CRFR2-BP ag	HNF4A DNA FP	CRFR2-BP antag	CSN deneddyl inh
O=[N+]([O-])c1ccc(-c2cn(-c3ccc(Cl)cc3)cn2)cc1	i	/	/	40.1*	/	5.2
Cc1oc(-c2ccc(-c3ccccc3)cc2)nc1CN1CCN(CC(=O)N(C)C)CC1	i	-4.6	0.7	-0.2	-5.8	2.0
O=C1CCc2nc3ccccc3c(=O)n2N1	i	-0.7	-1.0	-2.2	80.2*	-4.5
N#C/C(=N\Nc1ccc(Cl)cc1)C(=O)c1ccsc1	i	-3.7	31.7	-0.4	25.6	-0.1
Cc1ccc2nc(C)cc(NCCO)c2c1	i	-1.1	0.7	0.0	11.8	77.2*
Cc1cccc(NC(=S)NC(=O)CCc2ccccc2)c1C	i	0.1	0.0	-1.1	-26.0	-0.2
Clc1ccccc1N=Nc1ccccn1	i	/	63.2*	-36.8	-42.8	-48.1
CC(C)N(C(=O)[C@H]1C[C@H](CC(=O)NCCC2=CCCCC2)C(=O)N2CCc3c([nH]c4ccc(Cl)cc34)[C@]12C)C(C)C	i	/	-3.3	1.0	64.9*	2.4
COc1ccc(NC(=O)N2CCCc3ccccc32)c(OC)c1	i	/	-1.8	-1.8	22.0	1.3
O=C(N/N=C/c1ccc(N2CCOCC2)cc1)c1ccc(NS(=O)(=O)c2cccs2)cc1	i	2.2	0.7	0.3	0.8	-2.3
Cc1cccn2c(=O)c3cc(C(=O)NCc4ccco4)c(=N)n(C4CCCCC4)c3nc12	i	-0.4	3.3	1.1	54.4*	5.4
COc1cc(C(=O)N2CCC(NC(=O)C(Cc3ccc(C(C)C)cc3)NC(C)=O)CC2)cc(OC)c1OC (stereo not given)	i	-3.9	-2.5	52.3*	5.1	0.2
CCCn1nnnc1SCC(=O)Nc1ccc(F)cc1	i	-0.8	-3.4	-0.2	9.2	-2.7
CCOC(=O)c1c(-c2ccccc2)oc2ccc(OC(C)C(=O)O)cc12 (stereo not given)	i	-2.1	-0.9	-1.7	51.5*	-0.8
CCCCCCC(=O)Nc1cc2c(C)cc(=O)oc2cc1C	i	-2.8	-0.4	1.7	8.2	1.0
Cc1cc(C)cc(NC(=O)c2cc(S(=O)(=O)N3CCCC3)cn2C)c1	i	-3.0	-3.5	52.6*	10.9	-4.7
CCCNc1ccc(C(=O)OCC)cc1[N+](=O)[O-]	i	-0.4	-8.2	3.1	61.2*	-1.3
CC(C)C[C@H]1CNC(=S)N1C[C@H]1CCCN1C[C@H](CC(C)C)N1C[C@H](CC(C)C)N(CCc2ccccc2)C1=S	i	/	/	1.3	/	3.7
CCCC1=C/C(=C/c2ccc(-c3ccccc3OC)o2)C(=O)O1	+	21.9	1.5	7.7	-4.1	-2.3
O=C(NN1C(=O)/C(=C/c2cccs2)SC1=S)c1ccccc1	i	-0.7	-0.8	0.9	14.9	3.0
COc1ccc(CN(N=O)C2CC(=O)N(c3ccc(OC)cc3)C2=O)cc1 (stereo not given)	i	1.0	-0.4	2.7	4.6	-0.1
CC(C)OC(=O)/C(C#N)=C/c1ccc(-c2ccc(SC(F)F)cc2)o1	+	3.3	14.6	-1.7	-45.0	3.6
OC[C@H]1O[C@H](OCc2ccccc2)[C@H](O[C@@H]2OC[C@@H](O)[C@H](O)[C@H]2O)[C@@H](O)[C@@H]1O	i	-2.1	-2.0	-1.5	5.8	-2.6
CCn1c2ccc(Cl)cc2c2nc3ccccc3nc21	/	0.0	3.1	/	-5.6	/
Cc1nc2ccc(NC(=O)c3cc(S(=O)(=O)N(C)c4ccccc4)ccc3Cl)cc2s1	i	16.3	1.5	14.1	-12.2	7.0
SMILES	Rpn11 inh	TPT1 inhibitor	CRFR2-BP ag	HNF4A DNA FP	CRFR2-BP antag	CSN deneddyl inh
Cc1cc(/C=C(/C#N)C(=O)O)c(C)n1-c1cccc2ccccc12	i	0.3	-4.5	-4.3	75.7*	2.2
CCN1CCN(c2ccc(S(=O)(=O)N3CCCCC3)cc2NC(=O)/C=C/c2cccc(OC)c2OC)CC1	i	3.7	-0.8	4.4	105.9*	3.3
CCOC(=O)c1nn(-c2ccc(C)cc2)c2nc(Nc3ccccc3)cc(=O)n12	i	9.9	0.2	-0.3	-5.3	9.0
COc1ccc(C(C)=O)cc1CSc1nnc2c(Cl)cc(Cl)cn12	i	-3.0	-4.0	0.7	54.8*	2.7
CN(/N=C/c1c[nH]c2ccccc12)c1cnn(-c2ccc(F)c(Cl)c2)c(=O)c1Cl	/	-0.8	3.2	64.4*	13.3	48.3*
Oc1ccc2ccccc2c1CN1CCCC1	i	-1.8	45.0	-1.0	-17.9	3.7
Cc1ccc(NC(=S)NCc2ccc3c(c2)cc(C)n3C)c(C)c1	i	-0.8	-0.6	0.1	-4.5	5.8
Cc1ccc(S(=O)(=O)N2[C@@H](c3ccc(Cl)cc3)C(C(=O)OC(C)(C)C)=CC[C@H]2c2ccc(Cl)c(Cl)c2)cc1	i	/	/	-4.2	/	144.0*
COc1cc(C(=O)N2CCC(NC(=O)C(Cc3ccc(C)cc3)NC(C)=O)CC2)cc(OC)c1OC (stereo not given)	i	-2.7	-1.2	-4.3	6.8	2.7
COc1ccc(/C=C2\CCC(C3CCCC3)C2=O)cc1OC (stereo not given)	i	1.8	0.8	-2.2	52.8*	11.4
Cn1c(C(=O)NC2CCCCCC2)cc2c(=O)n(C)c3ccccc3c21	i	-3.9	-0.7	-1.1	-3.6	-2.4
C/C(CC(=O)NCc1ccccc1)=N\NC(N)=S	i	-8.2	0.1	0.2	-3.4	103.0
O=C(Nc1ccccn1)c1ccc2c(c1)S(=O)(=O)c1ccccc1C2=O	i	0.1	-3.6	0.9	-1.9	4.2
O=C(O)c1cccc(-n2cccc2/C=C2/NC(=O)N(c3ccc(Cl)cc3)C2=O)c1	/	/	0.1	-73.7	11.9	19.1
Cc1cc(C)cc(C(=O)Nc2cccnc2Cl)c1	i	-1.3	1.7	-0.6	68.0*	0.3
Cc1cccc(N/C(N)=N/c2nc(C)cc(C)n2)c1	i	3.9	81.1*	0.2	-52.6	4.2
C[C@@]12CC(=O)NC1N(C(=O)c1ccccc1)C(c1ccccc1OC(=O)c1ccccc1)C2 (stereo not given in full)	i	-2.1	0.6	36.4*	-11.6	-0.1
Nc1c(C=C2C=CC(=O)C=C2)c(=O)nc2sc(CC(=O)N3CCCCC3)nn12	i	-2.2	0.0	-3.9	-20.5	0.3
O=C(CCCN1C(=O)/C(=C/c2cccs2)SC1=S)Nc1ccccn1	i	-0.5	-1.9	2.2	-2.5	5.9
O=c1[nH]c(SCCOc2ccccc2F)nc2ccccc12	i	-3.8	-2.8	0.3	-1.6	-1.4
O=C(CCCN1C(=O)c2ccccc2C1=O)Nc1cccnc1	i	-6.4	1.9	0.1	-13.2	-1.3

Compound activity as filed in PubChem.
